# From ChEMBL document CHEMBL4118248, “Small Molecule Proprotein Convertase Subtilisin/Kexin Type 9 (PCSK9) Inhibitors: Hit to Lead Optimization of Systemic Agents” (J Med Chem, 2018)
# Columns and labels:
# [1] = tested on: Rattus norvegicus; test: Toxicity in Crl:CD(SD) rat assessed as decrease in helper T cells at 50 mg/kg/day, po daily via gavage for 14 days measured on day 15 post last dose relative to control; format: organism-based; design: scale not given: the % may be the effect or the level left; conditions: in vivo, 336 h
# [2] = tested on: Rattus norvegicus; test: Toxicity in Crl:CD(SD) rat assessed as decrease in total erythroid cells at 50 mg/kg/day, po daily via gavage for 14 days measured on day 15 post last dose relative to control; format: organism-based; design: scale not given: the % may be the effect or the level left; conditions: in vivo, 336 h
# [3] = tested on: Rattus norvegicus; test: Toxicity in Crl:CD(SD) rat assessed as single cell necrosis in crypt cells in ileum at 50 mg/kg/day, po daily via gavage for 14 days measured on day 15 post last dose; format: organism-based; conditions: in vivo, 336 h
# [4] = Intrinsic clearance in rat liver microsomes; format: ADME, microsome; conditions: read-out: CLH
# [5] = target: 80S Ribosome; test: Binding affinity of [3H]PF-06446846 to human 80S ribosome
# [6] = Permeability from apical to basolateral side in MDCK cells harboring MDR1; format: ADME, cell-based, Canis lupus familiaris; conditions: dog, read-out: permeability
# How it was run: (§1)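 Bidirectional permeability across MDR1-transfected MDCK monolayers, apical-to-basolateral and basolateral-to-apical; Papp reported in 10^-6 cm/s.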
# [7] = tested on: Rattus norvegicus; test: Toxicity in Crl:CD(SD) rat assessed as decrease in total T cells at 50 mg/kg/day, po daily via gavage for 14 days measured on day 15 post last dose relative to control; format: organism-based; design: scale not given: the % may be the effect or the level left; conditions: in vivo, 336 h
# [8] = Lipophilicity, log D of the compound by shake flask method; format: physicochemical; conditions: octanol/water
# How it was run: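 LogD measured by the shake-flask method.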
# [9] = target: 80S Ribosome; test: Binding affinity to 80S ribosome in human HuH7 cells harboring pCMV-truncated human PCSK9 (1 to 152 residues)-proLuc assessed as inhibition of PCSK9 mRNA translation after overnight incubation by luciferase reporter gene assay; format: cell-based; conditions: huh-7
# How it was run: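 Huh7 cells stably carry human PCSK9 prodomain (aa 1-152) fused to firefly luciferase (aa 2-550) in pcDNA3.1, kept under 900 µg/mL Geneticin. Plated 10,000/well in phenol red-free DMEM/10% FBS and left 4 h, then compound added (top final 20 µM, 0.5% DMSO). Incubated overnight at 37 °C, luminescence read with SteadyGlo.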
# [10] = Permeability from basolateral to apical side in MDCK cells harboring MDR1; format: ADME, cell-based, Canis lupus familiaris; conditions: dog, read-out: permeability; how it was run: as §1
# [11] = tested on: Rattus norvegicus; test: Toxicity in Crl:CD(SD) rat assessed as decrease in cytotoxic T cells at 50 mg/kg/day, po daily via gavage for 14 days measured on day 15 post last dose relative to control; format: organism-based; design: scale not given: the % may be the effect or the level left; conditions: in vivo, 336 h
# [12] = target: Cytochrome P450 3A4 (Homo sapiens, UniProt P08684); test: Inhibition of CYP3A4 (unknown origin); format: ADME
# How it was run: (§2)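 Inhibition of CYP1A2, 2D6, 2C9 and 3A4 reported as IC50, or as percent inhibition at 3 µM.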
# [13] = Fraction unbound in rat plasma; format: ADME, cell-free
# How it was run: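 Unbound fraction measured in rat plasma.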
# [14] = tested on: Rattus norvegicus; test: Toxicity in Crl:CD(SD) rat assessed as decrease in basophils at 50 mg/kg/day, po daily via gavage for 14 days measured on day 15 post last dose relative to control; format: organism-based; design: scale not given: the % may be the effect or the level left; conditions: in vivo, 336 h
# [15] = tested on: Rattus norvegicus; test: Toxicity in Crl:CD(SD) rat assessed as decrease in proliferating erythroid cells at 50 mg/kg/day, po daily via gavage for 14 days measured on day 15 post last dose relative to control; format: organism-based; design: scale not given: the % may be the effect or the level left; conditions: in vivo, 336 h
# [16] = tested on: Rattus norvegicus; test: Reduction in LDL cholesterol level in Crl:CD(SD) rat at 50 mg/kg/day, po daily via gavage for 14 days measured on day 15 post last dose relative to control; format: functional; design: scale not given: the % may be the effect or the level left
# [17] = tested on: Rattus norvegicus; test: Toxicity in Crl:CD(SD) rat assessed as decrease in absolute maturing erythroid cells at 50 mg/kg/day, po daily via gavage for 14 days measured on day 15 post last dose relative to control; format: organism-based; design: scale not given: the % may be the effect or the level left; conditions: in vivo, 336 h
# [18] = tested on: Rattus norvegicus; test: Toxicity in Crl:CD(SD) rat assessed as decrease in B cells at 50 mg/kg/day, po daily via gavage for 14 days measured on day 15 post last dose relative to control; format: organism-based; design: scale not given: the % may be the effect or the level left; conditions: in vivo, 336 h
# [19] = tested on: Rattus norvegicus; test: Toxicity in Crl:CD(SD) rat assessed as decrease in monocytes at 50 mg/kg/day, po daily via gavage for 14 days measured on day 15 post last dose relative to control; format: organism-based; design: scale not given: the % may be the effect or the level left; conditions: in vivo, 336 h
# [20] = tested on: Bone marrow cell; test: Cytotoxicity against rat bone marrow cells assessed as reduction in cell viability after 72 hrs by CellTiter-Glo assay; format: cell-based
# [21] = tested on: Rattus norvegicus; test: Toxicity in Crl:CD(SD) rat assessed as decrease in hematocrit and hemoglobin level at 50 mg/kg/day, po daily via gavage for 14 days measured on day 15 post last dose relative to control; format: organism-based; design: scale not given: the % may be the effect or the level left; conditions: in vivo, 336 h
# [22] = tested on: Rattus norvegicus; test: Toxicity in Crl:CD(SD) rat assessed as discolored/mottled liver at 50 mg/kg/day, po daily via gavage for 14 days measured on day 15 post last dose; format: organism-based; conditions: in vivo, 336 h
# How it was run: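 Male rats, 5 per group, given vehicle or compound at 50 mg/kg/day by oral gavage for 14 days. Mortality, clinical signs and hematology monitored throughout. Necropsy on day 15 with microscopy of bone marrow, ileum, duodenum, jejunum and liver. Toxicokinetics at 1, 3, 6 and 24 h post-dose on day 14.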
# [23] = tested on: IEC-6; test: Cytotoxicity against rat IEC-6 cells assessed as reduction in cell viability after 3 days by CellTiter-Glo assay; format: cell-based; conditions: IEC-6, 72 h
# How it was run: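 Rat intestinal epithelial IEC-6 cells; viability read by CellTiter-Glo ATP luminescence.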
# [24] = Total plasma concentration in Crl:CD(SD) rat at 15 mg/kg/day, po daily via gavage for 14 days measured on day 14 post last dose up to 24 hrs; format: ADME, organism-based; conditions: in vivo
# [25] = target: T1, Cytochrome P450 1A2 (Homo sapiens, UniProt P05177); test: Inhibition of CYP1A2 (unknown origin); format: ADME; how it was run: as §2
# T1 sequence (P05177 whole entry): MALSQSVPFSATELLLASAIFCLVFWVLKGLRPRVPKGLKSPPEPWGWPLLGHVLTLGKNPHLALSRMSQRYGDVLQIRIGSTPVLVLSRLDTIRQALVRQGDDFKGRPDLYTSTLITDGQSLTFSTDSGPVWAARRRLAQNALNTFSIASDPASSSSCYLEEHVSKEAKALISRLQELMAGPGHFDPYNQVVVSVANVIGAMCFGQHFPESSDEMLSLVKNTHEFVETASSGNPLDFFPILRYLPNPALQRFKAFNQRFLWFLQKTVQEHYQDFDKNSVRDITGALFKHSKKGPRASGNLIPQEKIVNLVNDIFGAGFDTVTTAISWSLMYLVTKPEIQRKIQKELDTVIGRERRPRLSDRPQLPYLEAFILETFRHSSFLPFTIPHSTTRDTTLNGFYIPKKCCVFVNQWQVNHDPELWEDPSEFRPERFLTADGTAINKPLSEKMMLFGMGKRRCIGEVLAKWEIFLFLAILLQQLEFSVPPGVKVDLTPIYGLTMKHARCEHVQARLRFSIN
# [26] = tested on: Rattus norvegicus; test: Toxicity in Crl:CD(SD) rat assessed as decrease in total nucleated cell count at 50 mg/kg/day, po daily via gavage for 14 days measured on day 15 post last dose relative to control; format: organism-based; design: scale not given: the % may be the effect or the level left; conditions: in vivo, 336 h
# [27] = tested on: Rattus norvegicus; test: Toxicity in Crl:CD(SD) rat at 5 to 15 mg/kg/day, po daily via gavage for 14 days measured on day 15 post last dose; format: organism-based; conditions: in vivo, 336 h
# Chain of Cytochrome P450 3A4 (P08684 whole entry): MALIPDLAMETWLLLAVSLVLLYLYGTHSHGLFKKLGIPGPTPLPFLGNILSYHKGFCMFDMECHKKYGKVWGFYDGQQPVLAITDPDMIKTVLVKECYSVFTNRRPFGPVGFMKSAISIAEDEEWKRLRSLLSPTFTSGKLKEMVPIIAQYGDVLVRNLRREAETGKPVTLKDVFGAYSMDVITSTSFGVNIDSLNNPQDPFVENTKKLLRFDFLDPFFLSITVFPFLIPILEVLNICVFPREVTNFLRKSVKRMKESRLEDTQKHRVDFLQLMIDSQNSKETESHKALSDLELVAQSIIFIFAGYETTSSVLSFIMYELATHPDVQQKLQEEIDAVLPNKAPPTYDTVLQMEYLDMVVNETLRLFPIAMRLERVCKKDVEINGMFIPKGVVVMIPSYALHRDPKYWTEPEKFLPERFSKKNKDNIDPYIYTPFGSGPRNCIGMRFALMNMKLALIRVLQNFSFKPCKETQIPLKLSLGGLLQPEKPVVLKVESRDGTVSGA
smiles,measurement,setting,value
O=C(c1ccc(-n2nnc3cccnc32)cc1)N(c1ncccc1Cl)[C@@H]1CCCNC1,Activity,[1],54%
same,Activity,[2],46%
same,Activity,[3],Toxic
same,microsomal CLint,[4],18.2 µL/min/mg
same,Ki,[5],7 µM
same,Papp A→B,[6],1.5 ×10⁻⁶ cm/s
same,Activity,[7],54%
same,logD,[8],0.8
same,IC50,[9],0.38 µM
same,Papp B→A,[10],20.6 ×10⁻⁶ cm/s
same,Activity,[11],54.5%
same,IC50,[12],> 30 µM
same,fraction unbound,[13],0.2
same,Activity,[14],100%
same,Activity,[15],32.9%
same,Activity,[16],58%
same,Activity,[17],48%
same,Activity,[18],58%
same,Activity,[19],63%
same,IC50,[20],1.2 to 2.9 µM
same,Activity,[21],9 to 10%
same,Activity,[22],Toxic
same,IC50,[23],> 20 µM
same,concentration,[24],2420 nM
same,IC50,[25],> 30 µM
same,Activity,[26],30%
same,Activity,[27],Non-Toxic
